According to PMC3378324 (Febs Letters, 2012):

Key:
Fyn(R96I)-SH3-GST = test: GST pull-down, SDS-PAGE and Coomassie blue staining; assay type: binding; settings: in vitro
Procedure, shortened: (§1)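 Partner protein: human Alix fragment ALIX_V+PRR (residues 362–760, V domain plus SH3-binding proline-rich region), expressed with an N-terminal His6-Smt3 tag in E. coli BL21(DE3). Baits were GST-fused SH3 domains (Hck; Fyn wild-type; Fyn RT-loop mutant with Arg96 replaced by Ile). In vitro GST pull-down; bound protein resolved by SDS-PAGE and visualised by Coomassie blue staining.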

[1] = test system: Hck-SH3, Fyn(WT)-SH3, and Fyn(R96I)-SH3; test: NMR 1H-15N HSQC, comparison across SH3 domains; assay type: binding; settings: 1 equivalent of ALIXV+PRR
[2] = SAXS; apo; compared with 190 ± 10 Å; ref [12]; cited from earlier work
Hck-SH3-GST = test: GST pull-down, SDS-PAGE and Coomassie blue staining; assay type: binding, human; settings: in vitro
Procedure, shortened: as §1

Hck = settings: ref [12]; cited from earlier work

Row | GST pull-down binding (Fyn(R96I)-SH3-GST) | GST pull-down binding (Hck-SH3-GST) | Molecule | involvement of nSrc loop, Hck-SH3 versus Fyn(R96I)-SH3 [1] | maximum diameter (Dm) compared with Fyn(R96I)-SH3-bound ALIXV+PRR [2] | binding to and activation of Hck (Hck)
1 | binding | binding | ALIXV+PRR: Human Alix recombinant construct (ALIXV+PRR) consisting of residues 362–760 (protein, left off: His6-Smt3, N-terminal, state not stated) SVQQSLAAYNQRKADLVNRSIAQMREATTLANGVLASLNLPAAIEDVSGDTVPQSILTKSRSVIEQGGIQTVDQLIKELPELLQRNREILDESLRLLDEEEATDNDLRAKFKERWQRTPSNELYKPLRAEGTNFRTVLDKAVQADGQVKECYQSHRDTIVLLCKPEPELNAAIPSANPAKTMQGSEVVNVLKSLLSNLDEVKKEREGLENDLKSVNFDMTSKFLTALAQDGVINEEALSVTELDRVYGGLTTKVQESLKKQEGLLKNIQVSHQEFSKMKQSNNEANLREEVLKNLATAYDNFVELVANLKEGTKFYNELTEILVRFQNKCSDIVFARKTERDELLKDLQQSIAREPSAPSIPTPAYQSSPAGGHAPTPPTPAPRTMPPTKPQPPARPPP | the nSrc loop seems to be more involved in the Hck-SH3–ALIXV+PRR interaction than in the Fyn(R96I)-SH3–ALIXV+PRR interaction | the same | –
2 | – | – | Alix: ALG-2 (apoptosis-linked gene 2)-interacting protein X, an adapter protein (protein, UniProt Q8WUM4 2-868, looked up) Programmed cell death …: ATFISVQLKKTSEVDLAKPLVKFIQQTYPSGGEEQAQYCRAAEELSKLRRAAVGRPLDKHEGALETLLRYYDQICSIEPKFPFSENQICLTFTWKDAFDKGSLFGGSVKLALASLGYEKSCVLFNCAALASQIAAEQNLDNDEGLKIAAKHYQFASGAFLHIKETVLSALSREPTVDISPDTVGTLSLIMLAQAQEVFFLKATRDKMKDAIIAKLANQAADYFGDAFKQCQYKDTLPKEVFPVLAAKHCIMQANAEYHQSILAKQQKKFGEEIARLQHAAELIKTVASRYDEYVNVKDFSDKINRALAAAKKDNDFIYHDRVPDLKDLDPIGKATLVKSTPVNVPISQKFTDLFEKMVPVSVQQSLAAYNQRKADLVNRSIAQMREATTLANGVLASLNLPAAIEDVSGDTVPQSILTKSRSVIEQGGIQTVDQLIKELPELLQRNREILDESLRLLDEEEATDNDLRAKFKERWQRTPSNELYKPLRAEGTNFRTVLDKAVQADGQVKECYQSHRDTIVLLCKPEPELNAAIPSANPAKTMQGSEVVNVLKSLLSNLDEVKKEREGLENDLKSVNFDMTSKFLTALAQDGVINEEALSVTELDRVYGGLTTKVQESLKKQEGLLKNIQVSHQEFSKMKQSNNEANLREEVLKNLATAYDNFVELVANLKEGTKFYNELTEILVRFQNKCSDIVFARKTERDELLKDLQQSIAREPSAPSIPTPAYQSSPAGGHAPTPPTPAPRTMPPTKPQPPARPPPPVLPANRAPSATAPSPVGAGTAAPAPSQTPGSAPPPQAQGPPYPTYPGYPGYCQMPMPMGYNPYAYGQYNMPYPPVYHQSPGQAPYPGPQQPSYPFPQPPQQSYYPQQ | – | – | binds to and activates Hck
